# From PubChem BioAssay AID1424 (The Scripps Research Institute Molecular Screening Center, 2008)
# About 390 (0.18%) of roughly 220,000 compounds were called active. The list comes from a sample in which actives are over-represented; it also holds similar structures and randomly drawn compounds. Values without a mark were called inactive.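 How the source made its calls: active means activation above its plate's cutoff, the mean activation of test wells on that plate plus 3 SD (cut at about 19% in these data); inactive means the rest.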
# Tested on: transient receptor potential cation channel N1 (TRPN1/NompC), Danio rerio
# Assay: TRPN1 activation via calcium influx – cell-based, HEK293, calcium fluorescence, zebrafish, primary screen (AID 1424);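 further: 0% = DMSO alone and 100% = 87 µM carbachol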
# Settings: HEK293 zebrafish TRPN1-YFP, Fluo-8 calcium fluorescence; at 3 µM; stronger effect = higher value; 100% = response to 87 µM carbachol
# Method in brief: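 Control set: carbachol 87 µM as high control, DMSO as low control; system: HEK293 stable line with zebrafish TRPN1-YFP; read-out: % activation versus carbachol response; detection: intracellular calcium fluorescence with Fluo-8; doses: single test compound dose, 3 µM nominal, 0.3% DMSO; schedule: dye 1 h 37 °C plus 30 min RT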
row,SMILES,activation
1,COc1cc(C(=O)OC(C)C(=O)NCC2CCCCC2)cc(NC(=O)c2ccco2)c1OC (centres undefined),-0.78%
2,CCCc1nnc(SCC(=O)N2C(C)CCCC2C)n1CC (centres undefined),37.6% (active)
3,CCOC(=O)/C(=N\Nc1ccccc1Cl)N(C)C1CCS(=O)(=O)C1 (centres undefined),-0.61%
4,O=[N+]([O-])/C=C1\CCCCCN1,3.32%
5,CONc1nc2nonc2nc1NOC,2.6%
6,O=C(Cc1c(F)cccc1Cl)Nc1ncc([N+](=O)[O-])s1,18.3%
7,CCN(Cc1ccccc1)S(=O)(=O)c1cc(C(=O)O)ccc1OC,-2.45%
8,CC(NC(=O)COC(=O)c1cc(=O)[nH]c2ccccc12)c1ccccc1 (centres undefined),2.26%
9,COc1ccc(OCc2n[nH]c(=S)n2N)cc1,0.96%
10,COc1ccc(C(=O)N/N=C2\CCS(=O)(=O)c3ccc(F)cc32)cc1OC,2.13%
11,CCN1/C(=C\c2ccc3ccccc3[n+]2CC)Sc2cc(C)ccc21,38.4% (active)
12,COCCN(Cc1cc2cc3c(cc2nc1Cl)OCO3)C(=O)c1cccc(C)c1,0.19%
13,O=C(NCCc1c[nH]c2ccccc12)C(=O)NCC1CCCO1 (centres undefined),0.46%
14,Cc1cc(C)c2[nH]c(=O)c(CN(Cc3ccccc3)C(=S)NCCCN(C)C)cc2c1,-0.96%
15,COCc1c(N)c(C)nc(Cl)c1C#N,-0.99%
16,CC(C)(C)NC(=O)CN(C(=O)c1csnn1)c1ccccc1-c1ccccc1,1.04%
17,COC(=O)c1ccc(NC(=O)c2ccccc2NS(=O)(=O)c2ccccc2)cc1,19.8% (active)
18,CCOC(=O)C1(Cc2cccc(OC)c2)CCN(C(C)COC)CC1 (centres undefined),-0.77%
19,CCCCC(=O)NNC(=S)NC(=O)C(c1ccccc1)c1ccccc1,84.8% (active)
20,COc1ccc(C(=O)N/N=c2\oc3ccccc3cc2C(N)=O)cc1,1.99%
21,Cc1ccc(N2CCN(S(=O)(=O)c3ccc(F)cc3)CC2)c(C)c1,-1.18%
22,O=C(N1CCCCC1)N1CCN(C(=O)N2CCCCC2)CC1,1.43%
23,Cc1nc(=O)c(-c2ccccc2)c(C)n1-c1ccc(Br)cc1,1.06%
24,CC(C)(C)c1cc(NC(=O)NN2CCOCC2)nn1-c1c(Cl)cc(Cl)cc1Cl,0.61%
25,CC(=O)c1ccc(N2CCN(S(=O)(=O)c3c(C)[nH]c(=O)[nH]c3=O)CC2)cc1,0.25%
26,Cc1ccc(CN(C)CC(=O)Nc2cccc([N+](=O)[O-])c2)o1,-1.16%
27,Cc1ccc(-n2c(C)cc(/C=N/Nc3ccc([N+](=O)[O-])cn3)c2C)c(C)c1,-0.82%
28,COc1cc(OC)c(-n2cc(-c3ccc(Cl)cc3)[nH]c2=O)cc1Cl,32.6% (active)
29,Cc1ccc(S(=O)(=O)N2CCOCC2)cc1NC(=O)CSc1nnc(N)s1,0.64%
